In ChEMBL document CHEMBL1122925 (J Med Chem, 1985):
“And” between values parts separate entries of the source, which are not always exact repeats. Equal values may be shown once.

How the values were obtained:
Vero [1] = assay: The concentration required to inhibit the growth of viral plaques by 50% of control in plaque reduction assay; format: functional, cell-based; details: Chlorocebus sabaeus
Procedure, shortened: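 HSV-1 plaque-reduction assay, H29 strain for most values and Mac strain for some. IC50 is the concentration that inhibits viral plaque growth by 50% relative to controls.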

[2] = tested on: Thymidine kinase (Human herpesvirus 1); assay: Ability (300 uM) to compete with 150 uM of [14C]ACV for binding sites on viral enzyme (HSV-1 TK); details: Human alphaherpesvirus 1
[3] = molecular target: T1, Thymidine kinase (Human alphaherpesvirus 1) (UniProt Q9QNF7); assay: Relative substrate velocity was evaluated by using HSV-1 TK assay
T1 sequence (whole entry): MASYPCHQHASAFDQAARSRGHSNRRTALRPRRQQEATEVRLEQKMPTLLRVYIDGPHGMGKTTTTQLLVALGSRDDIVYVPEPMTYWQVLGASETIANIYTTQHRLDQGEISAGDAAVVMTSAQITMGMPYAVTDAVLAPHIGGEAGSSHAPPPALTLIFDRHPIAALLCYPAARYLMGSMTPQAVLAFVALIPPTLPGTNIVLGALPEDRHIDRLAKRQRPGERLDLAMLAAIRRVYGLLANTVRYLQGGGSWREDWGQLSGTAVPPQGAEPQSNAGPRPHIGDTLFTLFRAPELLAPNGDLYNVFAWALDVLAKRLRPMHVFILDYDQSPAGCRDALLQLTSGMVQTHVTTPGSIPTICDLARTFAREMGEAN

[4] = tested on: Thymidine kinase (Human herpesvirus 1); assay: Relative substrate velocity was evaluated against Mac strain by using HSV-1 TK assay; details: Human alphaherpesvirus 1
[5] = tested on: Thymidine kinase (Human herpesvirus 1); assay: Ability (300 uM) to compete with 150 uM of [14C]ACV for binding sites on H29 strain viral enzyme (HSV-1 TK); details: Human alphaherpesvirus 1
Vero [6] = assay: Zone of inhibition of plaque formation in vero cells inoculated with HSV-1 virus along with disks containing 50 ug of compound; 11-50 mm zone of inhibition; format: functional, Chlorocebus sabaeus
Procedure, shortened: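 HSV-1 plaque-inhibition test in Vero cells, H29 strain for most values and Mac strain for some. Disks carry 50 μg of test compound. The read-out is the diameter of the zone without plaque formation, and a zone of 11–50 mm is scored (+).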

[7] = tested on: Thymidine kinase (Human herpesvirus 1); assay: Ability (300 uM) to compete with 150 uM of [14C]ACV for binding sites on viral enzyme, Mac strain (HSV-1 TK); details: Human alphaherpesvirus 1
[8] = tested on: Thymidine kinase (Human herpesvirus 1); assay: Relative substrate velocity was evaluated against H29 strain by using HSV-1 TK assay; details: Human alphaherpesvirus 1
[9] = tested on: Thymidine kinase (Human herpesvirus 1); assay: Relative substrate velocity was evaluated by using HSV-1 TK assay; details: Human alphaherpesvirus 1

Row | Structure (SMILES) | IC50 (Vero [1]) [µM] | inhibition [2] [%] | inhibition [7] [%] | further results
1 | NC(=O)c1ncn(COCCO)n1 | > 200 | 0 |  | 
2 | Nc1nc2c(cnn2COCCO)c(=O)[nH]1 |  | 0 |  | 
3 | Nc1nc(O)c2cc3ncn(COCCO)c3cc2n1 |  | 24 |  | Relative substrate velocity [3]: < 3%
4 | Nc1nc(O)c2nnn(COCCO)c2n1 | 129 |  | 23 | Relative substrate velocity [4]: 5% and 9%; inhibition [5]: 27%; Zone of inhibition (Vero [6]): 11; Relative substrate velocity [8]: 9%
5 | Nc1nc2c(ncn2COCCO)c(=O)[nH]1 [ACYCLOVIR] | 0.1 |  |  | 
6 | Nc1nc(=O)ccn1COCCO |  | 0 | 7 | Relative substrate velocity [9]: < 3%
7 | NC(=O)c1ncn(COCCO)c1N |  | 1 |  | 
8 | Nc1nc(O)c2ccn(COCCO)c2n1 |  |  | 6 | Relative substrate velocity [9]: 3%
